Data on one compound can be found in ChEMBL document CHEMBL1629690, “Development of hexadecyloxypropyl tenofovir (CMX157) for treatment of infection caused by wild-type and nucleoside/nucleotide-resistant HIV” (Antimicrob Agents Chemother, 2010).

For one test, the system named is Human immunodeficiency virus 1. Description: Antiviral activity against HIV1 isolate 188 harboring reverse transcriptase T215Y/M184V mutant gene by phenosense assay relative to wild type. Format: functional.
Conditions: not given
The procedure, abridged:
(§1)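 Recombinant-virus PhenoSense HIV assay run on a panel of 30 NRTI-resistant HIV-1 mutants and two wild-type viruses. Each virus is tested across increasing drug concentrations to give an inhibition curve and EC50. Fold change is the test recombinant EC50 divided by the EC50 of the drug-sensitive wild-type reference virus.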
Take `CCCCCCCCCCCCCCCCOCCCOP(=O)(O)CO[C@H](C)Cn1cnc2c(N)ncnc21` [TENOFOVIR EXALIDEX]: the “fold change (FC)” value is reported as 0.9.

The next test concerns Human immunodeficiency virus 1. Description: Antiviral activity against HIV1 isolate 204 harboring reverse transcriptase M41L/L210W/T215Y/M184V mutant gene by phenosense assay. It counts as functional, organism-based. Conditions: Human immunodeficiency virus 1, isolate 204. The procedure, abridged: (§2)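 PhenoSense HIV recombinant virus assay: patient-derived HIV-1 with major NRTI resistance mutations tested against increasing drug concentrations to give inhibition curves. EC50 is the concentration giving 50% inhibition. Fold change is the test recombinant EC50 divided by the EC50 of a drug-sensitive wild-type reference virus. Panel of 30 NRTI-resistant isolates plus two wild-type viruses.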
Take `CCCCCCCCCCCCCCCCOCCCOP(=O)(O)CO[C@H](C)Cn1cnc2c(N)ncnc21` [TENOFOVIR EXALIDEX]: a half-maximal response (EC50) required 2.5 nM.

The next test concerns Human immunodeficiency virus 1. Description: Antiviral activity against HIV1 isolate 203 harboring reverse transcriptase M41L/L210W/T215Y/M184V mutant gene by phenosense assay relative to wild type.
Conditions: not given
Format: functional. In short, it runs like this: as §2
As to `CCCCCCCCCCCCCCCCOCCCOP(=O)(O)CO[C@H](C)Cn1cnc2c(N)ncnc21` [TENOFOVIR EXALIDEX], the “fold change (FC)” value is recorded as 1.

The test system of another test is Human immunodeficiency virus 1. Description: Antiviral activity against HIV1 isolate 206 harboring reverse transcriptase D67N/K70R mutant gene by phenosense assay. Format: functional, organism-based. The note with it: Human immunodeficiency virus 1, isolate 206. In short, it runs like this:
as §2
For `CCCCCCCCCCCCCCCCOCCCOP(=O)(O)CO[C@H](C)Cn1cnc2c(N)ncnc21` [TENOFOVIR EXALIDEX], a half-maximal response (EC50) required 5.6 nM.

The subject of another test is Human immunodeficiency virus 1. Description: Antiviral activity against HIV1 isolate 203 harboring reverse transcriptase M41L/L210W/T215Y/M184V mutant gene by phenosense assay. Format: functional, organism-based. The note with it: Human immunodeficiency virus 1, isolate 203. The procedure, abridged:
as §2
Take `CCCCCCCCCCCCCCCCOCCCOP(=O)(O)CO[C@H](C)Cn1cnc2c(N)ncnc21` [TENOFOVIR EXALIDEX]: the response was half-maximal at 1.9 nM (EC50).

A further test deals with Human immunodeficiency virus 1. Description: Antiviral activity against HIV1 isolate 166 harboring reverse transcriptase L74V mutant gene obtained as site-directed mutant of NL4-3 by phenosense assay. Conditions: Human immunodeficiency virus 1, isolate 166. It counts as functional, organism-based. In short, it runs like this: as §1
In the case of `CCCCCCCCCCCCCCCCOCCCOP(=O)(O)CO[C@H](C)Cn1cnc2c(N)ncnc21` [TENOFOVIR EXALIDEX], the EC50 was determined as 1.5 nM.

The subject of a further test is Human immunodeficiency virus 1. Description: Antiviral activity against HIV1 isolate 194 harboring reverse transcriptase M41L/T215Y/M184V mutant gene by phenosense assay. It counts as functional, organism-based. The note with it: Human immunodeficiency virus 1, isolate 194. In short, it runs like this:
as §1
Compound `CCCCCCCCCCCCCCCCOCCCOP(=O)(O)CO[C@H](C)Cn1cnc2c(N)ncnc21` [TENOFOVIR EXALIDEX] registered an EC50 of 2.9 nM.

The next test has as its system Human immunodeficiency virus 1. Description: Antiviral activity against HIV1 isolate 220 harboring reverse transcriptase K70E/M184V mutant gene by phenosense assay. Format: functional, organism-based. The note with it: Human immunodeficiency virus 1, isolate 220. In short, it runs like this: as §2
Compound `CCCCCCCCCCCCCCCCOCCCOP(=O)(O)CO[C@H](C)Cn1cnc2c(N)ncnc21` [TENOFOVIR EXALIDEX] yielded an EC50 of 1.3 nM.

For the next test, the system named is Human immunodeficiency virus 1. The test can be described thus: Antiviral activity against HIV1 isolate 058 harboring reverse transcriptase M41L/D67N/K70R/L210W/T215F/K219Q mutant gene by phenosense assay relative to wild type. It counts as functional.
Conditions: not given
The procedure, abridged:
as §1
As for `CCCCCCCCCCCCCCCCOCCCOP(=O)(O)CO[C@H](C)Cn1cnc2c(N)ncnc21` [TENOFOVIR EXALIDEX], the “fold change (FC)” value is recorded as 4.6.

Another test concerns Human immunodeficiency virus 1. The test can be described thus: Antiviral activity against HIV1 isolate 069 harboring reverse transcriptase D67E/T69SSG/V75M/M184V/L210W/T215Y mutant gene by phenosense assay. It counts as functional, organism-based. Conditions: Human immunodeficiency virus 1, isolate 069. The procedure, abridged: as §1
In turn, `CCCCCCCCCCCCCCCCOCCCOP(=O)(O)CO[C@H](C)Cn1cnc2c(N)ncnc21` [TENOFOVIR EXALIDEX] yielded a half-maximal effective concentration (EC50) of 11 nM.

A further test concerns Human immunodeficiency virus 1. Description: Antiviral activity against HIV1 isolate 220 harboring reverse transcriptase K70E/M184V mutant gene by phenosense assay relative to wild type. Format: functional.
Conditions: not given
The procedure, abridged: as §2
Regarding `CCCCCCCCCCCCCCCCOCCCOP(=O)(O)CO[C@H](C)Cn1cnc2c(N)ncnc21` [TENOFOVIR EXALIDEX], the “fold change (FC)” value was determined as 0.71.

In a further test the test system is Human immunodeficiency virus 1. The test can be described thus: Antiviral activity against HIV1 isolate 153 harboring reverse transcriptase L74V mutant gene by phenosense assay relative to wild type. Format: functional.
Conditions: not given
In short, it runs like this: as §1
`CCCCCCCCCCCCCCCCOCCCOP(=O)(O)CO[C@H](C)Cn1cnc2c(N)ncnc21` [TENOFOVIR EXALIDEX]: the “fold change (FC)” value is recorded as 0.66.

The test system of the next test is Human immunodeficiency virus 1. The test can be described thus: Antiviral activity against HIV1 isolate 066 harboring reverse transcriptase 184V mutant gene by phenosense assay. It counts as functional, organism-based. Conditions: Human immunodeficiency virus 1, isolate 066. The procedure, abridged: as §1
`CCCCCCCCCCCCCCCCOCCCOP(=O)(O)CO[C@H](C)Cn1cnc2c(N)ncnc21` [TENOFOVIR EXALIDEX] gave an EC50 of 1.4 nM.

In another test the test system is Human immunodeficiency virus 1. Description: Antiviral activity against HIV1 isolate 185 harboring reverse transcriptase T215Y mutant gene by phenosense assay. It counts as functional, organism-based. Conditions: Human immunodeficiency virus 1, isolate 185. In short, it runs like this:
as §1
In the case of `CCCCCCCCCCCCCCCCOCCCOP(=O)(O)CO[C@H](C)Cn1cnc2c(N)ncnc21` [TENOFOVIR EXALIDEX], the EC50 was 5 nM.

The subject of a further test is Human immunodeficiency virus 1. Description: Antiviral activity against HIV1 isolate 217 harboring reverse transcriptase D67N/K70E/M184V mutant gene by phenosense assay. It counts as functional, organism-based. Conditions: Human immunodeficiency virus 1, isolate 217. In short, it runs like this:
as §2
Consider `CCCCCCCCCCCCCCCCOCCCOP(=O)(O)CO[C@H](C)Cn1cnc2c(N)ncnc21` [TENOFOVIR EXALIDEX], for which the concentration giving a half-maximal response (EC50) came to 1.5 nM.

For another test, the system named is Human immunodeficiency virus 1. The test can be described thus: Antiviral activity against HIV1 isolate 160 harboring reverse transcriptase S68G/V75(I/T)/F77L/Y115F/F116Y /Q151M mutant gene by phenosense assay relative to wild type.
Conditions: not given
It counts as functional. In short, it runs like this: as §1
With `CCCCCCCCCCCCCCCCOCCCOP(=O)(O)CO[C@H](C)Cn1cnc2c(N)ncnc21` [TENOFOVIR EXALIDEX], the “fold change (FC)” value is given as 2.

The subject of a further test is Human immunodeficiency virus 1. Description: Antiviral activity against HIV1 isolate 201 harboring reverse transcriptase M41L/L210W/T215Y mutant gene by phenosense assay. Format: functional, organism-based. The note with it: Human immunodeficiency virus 1, isolate 201. In short, it runs like this: as §1
The compound `CCCCCCCCCCCCCCCCOCCCOP(=O)(O)CO[C@H](C)Cn1cnc2c(N)ncnc21` [TENOFOVIR EXALIDEX] returned an EC50 of 6.6 nM.

By EC50 is commonly meant the concentration that produces a half-maximal response.
